Measurements published in ChEMBL document CHEMBL3044653, “Synthesis and herbicidal activity of 2-(substituted phenoxyacetoxy)alkyl-5,5-dimethyl-1,3,2-dioxaphosphinan-2-one” (J Agric Food Chem, 2012).

Columns and labels:
[1] = tested on: Abutilon theophrasti; test: Post-emergence herbicidal activity against Abutilon theophrasti (velvetleaf) assessed as inhibition at 150 g/hectare treated at two-leaf stage by green house assay; type: functional
Procedure, shortened: (§1)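 Greenhouse postemergence spray of diluted formulation solutions onto broadleaf weeds at the two-leaf stage. Primary screen at 150 g ai/ha, with selected compounds retested at 75 and 37.5 g ai/ha. Abutilon was tested at 150 g ai/ha only. Read-out is percent herbicidal damage relative to an untreated control.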

[2] = tested on: Brassica juncea; test: Post-emergence herbicidal activity against Brassica juncea assessed as inhibition at 37.5 g/hectare treated at two-leaf stage by green house assay; type: functional; procedure, shortened: as §1
[3] = tested on: Amaranthus retroflexus; test: Post-emergence herbicidal activity against Amaranthus retroflexus assessed as inhibition at 75 g/hectare by green house assay; type: functional
[4] = tested on: Digitaria sanguinalis; test: Post-emergence herbicidal activity against Digitaria sanguinalis (hairy crabgrass) assessed as inhibition at 37.5 g/hectare treated at one-leaf stage by green house assay; type: functional
Procedure, shortened: (§2)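 Monocot weeds were sprayed postemergence in the greenhouse at the one-leaf stage with diluted formulation solutions. Primary dose was 150 g ai/ha, with follow-up doses of 75 and 37.5 g ai/ha for selected compounds. Activity is scored as percent herbicidal damage compared with an untreated control.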

[5] = tested on: Amaranthus retroflexus; test: Post-emergence herbicidal activity against Amaranthus retroflexus assessed as inhibition at 37.5 g/hectare treated at two-leaf stage by green house assay; type: functional; procedure, shortened: as §1
[6] = tested on: Brassica oleracea; test: Post-emergence herbicidal activity against Brassica oleracea assessed as inhibition at 75 g/hectare by green house assay; type: functional
[7] = tested on: Setaria viridis; test: Post-emergence herbicidal activity against Setaria viridis (green foxtail) assessed as inhibition at 37.5 g/hectare treated at one-leaf stage by green house assay; type: functional; procedure, shortened: as §2
[8] = tested on: Eclipta prostrata; test: Post-emergence herbicidal activity against Eclipta prostrata assessed as inhibition at 150 g/hectare treated at two-leaf stage by green house assay; type: functional; procedure, shortened: as §1
[9] = tested on: Brassica juncea; test: Post-emergence herbicidal activity against Brassica juncea assessed as inhibition at 150 g/hectare treated at two-leaf stage by green house assay; type: functional; procedure, shortened: as §1
[10] = tested on: Zea mays; test: Toxicity in Zea mays (maize) plant assessed as inhibition at 150 g/hectare; type: organism-based; conditions: in vivo
Procedure, shortened: (§3)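 For crop selectivity, conventional crop varieties were planted in 12 cm diameter plots and given a postemergence treatment at 150 g ai/ha. Injury was scored as percent inhibition, with 0–10% classed as safe to the crop.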

[11] = tested on: Brassica juncea; test: Post-emergence herbicidal activity against Brassica juncea assessed as inhibition at 75 g/hectare by green house assay; type: functional
[12] = tested on: Setaria viridis; test: Post-emergence herbicidal activity against Setaria viridis (green foxtail) assessed as inhibition at 150 g/hectare treated at one-leaf stage by green house assay; type: functional; procedure, shortened: as §2
[13] = tested on: Chenopodium album; test: Post-emergence herbicidal activity against Chenopodium album assessed as inhibition at 75 g/hectare by green house assay; type: functional
[14] = tested on: Eclipta prostrata; test: Post-emergence herbicidal activity against Eclipta prostrata assessed as inhibition at 75 g/hectare treated at two-leaf stage by green house assay; type: functional; procedure, shortened: as §1
[15] = tested on: Radish; test: Post-emergence herbicidal activity against Raphanus sativus (radish) assessed as inhibition at 150 g/hectare by green house assay; type: functional
[16] = tested on: Amaranthus retroflexus; test: Post-emergence herbicidal activity against Amaranthus retroflexus assessed as inhibition at 150 g/hectare by green house assay; type: functional
[17] = tested on: Digitaria sanguinalis; test: Post-emergence herbicidal activity against Digitaria sanguinalis (hairy crabgrass) assessed as inhibition at 75 g/hectare treated at one-leaf stage by green house assay; type: functional; procedure, shortened: as §2
[18] = tested on: Glycine max; test: Toxicity in Glycine max (soybean) plant assessed as inhibition at 150 g/hectare; type: organism-based; conditions: in vivo; procedure, shortened: as §3
[19] = tested on: Chenopodium album; test: Post-emergence herbicidal activity against Chenopodium album assessed as inhibition at 150 g/hectare by green house assay; type: functional
[20] = tested on: Amaranthus retroflexus; test: Post-emergence herbicidal activity against Amaranthus retroflexus assessed as inhibition at 75 g/hectare treated at two-leaf stage by green house assay; type: functional; procedure, shortened: as §1
[21] = tested on: Brassica rapa subsp. oleifera; test: Post-emergence herbicidal activity against Brassica rapa subsp. oleifera assessed as inhibition at 75 g/hectare by green house assay; type: functional
[22] = tested on: Echinochloa crus-galli; test: Post-emergence herbicidal activity against Echinochloa crus-galli (barnyard grass) assessed as inhibition at 150 g/hectare treated at one-leaf stage by green house assay; type: functional; procedure, shortened: as §2
[23] = tested on: Ipomoea nil; test: Post-emergence herbicidal activity against Ipomoea nil (Japanese morning glory) assessed as inhibition at 150 g/hectare by green house assay; type: functional
[24] = tested on: Digitaria sanguinalis; test: Post-emergence herbicidal activity against Digitaria sanguinalis (hairy crabgrass) assessed as inhibition at 150 g/hectare treated at one-leaf stage by green house assay; type: functional; procedure, shortened: as §2
[25] = tested on: Ammannia baccifera; test: Post-emergence herbicidal activity against Ammannia baccifera assessed as inhibition at 75 g/hectare by green house assay; type: functional
[26] = tested on: Echinochloa crus-galli; test: Post-emergence herbicidal activity against Echinochloa crus-galli (barnyard grass) assessed as inhibition at 37.5 g/hectare treated at one-leaf stage by green house assay; type: functional; procedure, shortened: as §2
[27] = tested on: Pontederia vaginalis; test: Post-emergence herbicidal activity against Monochoria vaginalis assessed as inhibition at 75 g/hectare by green house assay; type: functional
[28] = tested on: Ipomoea nil; test: Post-emergence herbicidal activity against Ipomoea nil (Japanese morning glory) assessed as inhibition at 75 g/hectare by green house assay; type: functional
[29] = tested on: Brassica oleracea; test: Post-emergence herbicidal activity against Brassica oleracea assessed as inhibition at 150 g/hectare by green house assay; type: functional
[30] = tested on: Brassica rapa subsp. chinensis; test: Post-emergence herbicidal activity against Brassica rapa subsp. chinensis assessed as inhibition at 150 g/hectare by green house assay; type: functional
[31] = tested on: Echinochloa crus-galli; test: Post-emergence herbicidal activity against Echinochloa crus-galli (barnyard grass) assessed as inhibition at 75 g/hectare treated at one-leaf stage by green house assay; type: functional; procedure, shortened: as §2
[32] = tested on: Brassica rapa subsp. chinensis; test: Post-emergence herbicidal activity against Brassica rapa subsp. chinensis assessed as inhibition at 75 g/hectare by green house assay; type: functional
[33] = tested on: Triticum aestivum; test: Toxicity in Triticum aestivum (wheat) plant assessed as inhibition at 150 g/hectare; type: organism-based; conditions: in vivo; procedure, shortened: as §3
[34] = tested on: Gossypium hirsutum; test: Toxicity in Gossypium hirsutum (cotton) plant assessed as inhibition at 150 g/hectare; type: organism-based; conditions: in vivo; procedure, shortened: as §3
[35] = tested on: Brassica napus; test: Toxicity in Brassica napus (oilseed rape) assessed as inhibition at 150 g/hectare; type: functional; procedure, shortened: as §3
[36] = tested on: Oryza sativa; test: Toxicity in Oryza sativa (rice) plant assessed as inhibition at 150 g/hectare; type: organism-based; conditions: in vivo; procedure, shortened: as §3
[37] = tested on: Radish; test: Post-emergence herbicidal activity against Raphanus sativus (radish) assessed as inhibition at 75 g/hectare by green house assay; type: functional
[38] = tested on: Pontederia vaginalis; test: Post-emergence herbicidal activity against Monochoria vaginalis assessed as inhibition at 150 g/hectare by green house assay; type: functional
[39] = tested on: Ammannia baccifera; test: Post-emergence herbicidal activity against Ammannia baccifera assessed as inhibition at 150 g/hectare by green house assay; type: functional
[40] = tested on: Amaranthus retroflexus; test: Post-emergence herbicidal activity against Amaranthus retroflexus assessed as inhibition at 150 g/hectare treated at two-leaf stage by green house assay; type: functional; procedure, shortened: as §1
[41] = tested on: Brassica juncea; test: Post-emergence herbicidal activity against Brassica juncea assessed as inhibition at 150 g/hectare by green house assay; type: functional
[42] = tested on: Brassica rapa subsp. oleifera; test: Post-emergence herbicidal activity against Brassica rapa subsp. oleifera assessed as inhibition at 150 g/hectare by green house assay; type: functional
[43] = tested on: Brassica juncea; test: Post-emergence herbicidal activity against Brassica juncea assessed as inhibition at 75 g/hectare treated at two-leaf stage by green house assay; type: functional; procedure, shortened: as §1
[44] = tested on: Setaria viridis; test: Post-emergence herbicidal activity against Setaria viridis (green foxtail) assessed as inhibition at 75 g/hectare treated at one-leaf stage by green house assay; type: functional; procedure, shortened: as §2
[45] = tested on: Eclipta prostrata; test: Post-emergence herbicidal activity against Eclipta prostrata assessed as inhibition at 37.5 g/hectare treated at two-leaf stage by green house assay; type: functional; procedure, shortened: as §1

SMILES: CC(OC(=O)COc1ccc(Cl)cc1Cl)P1(=O)OCC(C)(C)CO1 (stereo not given)
- inhibition at 150 g/ha [1]: 95%
- inhibition at 37.5 g/ha [2]: 90%
- inhibition at 75 g/ha [3]: 75%
- inhibition at 37.5 g/ha [4]: 0%
- inhibition at 37.5 g/ha [5]: 70%
- inhibition at 75 g/ha [6]: 80%
- inhibition at 37.5 g/ha [7]: 0%
- inhibition at 150 g/ha [8]: 85%
- inhibition at 150 g/ha [9]: 95%
- inhibition (INH) [10]: 0%
- inhibition at 75 g/ha [11]: 95%
- inhibition at 150 g/ha [12]: 30%
- inhibition at 75 g/ha [13]: 80%
- inhibition at 75 g/ha [14]: 70%
- inhibition at 150 g/ha [15]: 95%
- inhibition at 150 g/ha [16]: 95%
- inhibition at 75 g/ha [17]: 0%
- inhibition (INH) [18]: 30%
- inhibition at 150 g/ha [19]: 85%
- inhibition at 75 g/ha [20]: 75%
- inhibition at 75 g/ha [21]: 90%
- inhibition at 150 g/ha [22]: 30%
- inhibition at 150 g/ha [23]: 100%
- inhibition at 150 g/ha [24]: 30%
- inhibition at 75 g/ha [25]: 100%
- inhibition at 37.5 g/ha [26]: 0%
- inhibition at 75 g/ha [27]: 100%
- inhibition at 75 g/ha [28]: 100%
- inhibition at 150 g/ha [29]: 90%
- inhibition at 150 g/ha [30]: 85%
- inhibition at 75 g/ha [31]: 0%
- inhibition at 75 g/ha [32]: 80%
- inhibition (INH) [33]: 0%
- inhibition (INH) [34]: 30%
- inhibition at 150 g/ha [35]: 40%
- inhibition (INH) [36]: 10%
- inhibition at 75 g/ha [37]: 90%
- inhibition at 150 g/ha [38]: 100%
- inhibition at 150 g/ha [39]: 100%
- inhibition at 150 g/ha [40]: 95%
- inhibition at 150 g/ha [41]: 95%
- inhibition at 150 g/ha [42]: 100%
- inhibition at 75 g/ha [43]: 95%
- inhibition at 75 g/ha [44]: 0%
- inhibition at 37.5 g/ha [45]: 50%

SMILES: CC1(C)COP(=O)(C(OC(=O)COc2ccc(Cl)cc2Cl)c2ccco2)OC1 (stereo not given)
- inhibition at 150 g/ha [1]: 90%
- inhibition at 37.5 g/ha [2]: 85%
- inhibition at 75 g/ha [3]: 70%
- inhibition at 37.5 g/ha [4]: 0%
- inhibition at 37.5 g/ha [5]: 50%
- inhibition at 75 g/ha [6]: 80%
- inhibition at 37.5 g/ha [7]: 0%
- inhibition at 150 g/ha [8]: 80%
- inhibition at 150 g/ha [9]: 95%
- inhibition (INH) [10]: 0%
- inhibition at 75 g/ha [11]: 90%
- inhibition at 150 g/ha [12]: 30%
- inhibition at 75 g/ha [13]: 70%
- inhibition at 75 g/ha [14]: 62%
- inhibition at 150 g/ha [15]: 85%
- inhibition at 150 g/ha [16]: 80%
- inhibition at 75 g/ha [17]: 0%
- inhibition (INH) [18]: 30%
- inhibition at 150 g/ha [19]: 80%
- inhibition at 75 g/ha [20]: 70%
- inhibition at 75 g/ha [21]: 80%
- inhibition at 150 g/ha [22]: 30%
- inhibition at 150 g/ha [23]: 100%
- inhibition at 150 g/ha [24]: 40%
- inhibition at 75 g/ha [25]: 100%
- inhibition at 37.5 g/ha [26]: 0%
- inhibition at 75 g/ha [27]: 100%
- inhibition at 75 g/ha [28]: 100%
- inhibition at 150 g/ha [29]: 85%
- inhibition at 150 g/ha [30]: 80%
- inhibition at 75 g/ha [31]: 0%
- inhibition at 75 g/ha [32]: 70%
- inhibition (INH) [33]: 10%
- inhibition (INH) [34]: 30%
- inhibition at 150 g/ha [35]: 40%
- inhibition (INH) [36]: 40%
- inhibition at 75 g/ha [37]: 80%
- inhibition at 150 g/ha [38]: 100%
- inhibition at 150 g/ha [39]: 100%
- inhibition at 150 g/ha [40]: 80%
- inhibition at 150 g/ha [41]: 95%
- inhibition at 150 g/ha [42]: 95%
- inhibition at 75 g/ha [43]: 90%
- inhibition at 75 g/ha [44]: 0%
- inhibition at 37.5 g/ha [45]: 60%
